Reference: ChEMBL document CHEMBL1671840, “Design, Synthesis, and Preclinical Characterization of the Selective Androgen Receptor Modulator (SARM) RAD140” (ACS Med Chem Lett, 2011)
pIC50, pKi: −log10 of the molar value. Calls of active or inactive are those of the source. No cut-off for these calls is given here.

What was measured:
[1] = Oral bioavailability in rat; type: ADME, organism-based; details: in vivo
[2] = Half life in rat microsomes; type: ADME, Microsome
[3] = Half life in monkey microsomes; type: ADME, Macaca mulatta, Microsome; details: rhesus monkey
[4] = Half life in human microsomes; type: ADME, Microsome
[5] = Oral bioavailability in monkey; type: ADME, organism-based, Macaca mulatta; details: rhesus monkey, in vivo
Androgen receptor = target: T1, Androgen receptor (Homo sapiens, UniProt P10275); assay: Displacement of fluorescent-tagged R1881 from androgen receptor after 4 hrs by fluorometric assay
T1 sequence (P10275 whole entry): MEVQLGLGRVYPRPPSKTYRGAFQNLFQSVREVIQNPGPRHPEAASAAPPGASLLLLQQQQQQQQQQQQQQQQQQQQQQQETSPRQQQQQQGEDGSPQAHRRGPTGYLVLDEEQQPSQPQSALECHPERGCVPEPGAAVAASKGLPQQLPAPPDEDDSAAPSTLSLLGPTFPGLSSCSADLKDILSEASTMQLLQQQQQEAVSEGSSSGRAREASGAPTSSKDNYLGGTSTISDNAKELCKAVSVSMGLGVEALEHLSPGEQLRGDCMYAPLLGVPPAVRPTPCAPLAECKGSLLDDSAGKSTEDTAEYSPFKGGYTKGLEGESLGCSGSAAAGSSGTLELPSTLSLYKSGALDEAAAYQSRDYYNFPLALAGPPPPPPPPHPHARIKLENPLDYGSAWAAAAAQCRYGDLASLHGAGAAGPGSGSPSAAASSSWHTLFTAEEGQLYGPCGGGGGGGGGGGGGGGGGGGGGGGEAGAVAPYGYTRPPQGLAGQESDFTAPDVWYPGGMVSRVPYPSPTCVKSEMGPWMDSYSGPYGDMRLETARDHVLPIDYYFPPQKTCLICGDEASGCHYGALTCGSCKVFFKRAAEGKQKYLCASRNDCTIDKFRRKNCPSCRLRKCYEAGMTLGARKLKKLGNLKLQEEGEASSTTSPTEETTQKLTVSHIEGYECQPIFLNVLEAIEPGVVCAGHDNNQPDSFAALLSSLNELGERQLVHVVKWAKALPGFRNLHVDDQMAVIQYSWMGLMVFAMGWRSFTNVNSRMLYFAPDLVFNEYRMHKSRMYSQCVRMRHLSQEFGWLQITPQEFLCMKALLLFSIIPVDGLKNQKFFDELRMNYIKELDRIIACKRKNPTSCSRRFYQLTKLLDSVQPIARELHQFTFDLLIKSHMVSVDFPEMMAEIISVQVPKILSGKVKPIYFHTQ

Progesterone receptor = target: T2, Progesterone receptor (Homo sapiens, UniProt P06401); assay: Binding affinity to progesterone receptor
T2 sequence (P06401 whole entry): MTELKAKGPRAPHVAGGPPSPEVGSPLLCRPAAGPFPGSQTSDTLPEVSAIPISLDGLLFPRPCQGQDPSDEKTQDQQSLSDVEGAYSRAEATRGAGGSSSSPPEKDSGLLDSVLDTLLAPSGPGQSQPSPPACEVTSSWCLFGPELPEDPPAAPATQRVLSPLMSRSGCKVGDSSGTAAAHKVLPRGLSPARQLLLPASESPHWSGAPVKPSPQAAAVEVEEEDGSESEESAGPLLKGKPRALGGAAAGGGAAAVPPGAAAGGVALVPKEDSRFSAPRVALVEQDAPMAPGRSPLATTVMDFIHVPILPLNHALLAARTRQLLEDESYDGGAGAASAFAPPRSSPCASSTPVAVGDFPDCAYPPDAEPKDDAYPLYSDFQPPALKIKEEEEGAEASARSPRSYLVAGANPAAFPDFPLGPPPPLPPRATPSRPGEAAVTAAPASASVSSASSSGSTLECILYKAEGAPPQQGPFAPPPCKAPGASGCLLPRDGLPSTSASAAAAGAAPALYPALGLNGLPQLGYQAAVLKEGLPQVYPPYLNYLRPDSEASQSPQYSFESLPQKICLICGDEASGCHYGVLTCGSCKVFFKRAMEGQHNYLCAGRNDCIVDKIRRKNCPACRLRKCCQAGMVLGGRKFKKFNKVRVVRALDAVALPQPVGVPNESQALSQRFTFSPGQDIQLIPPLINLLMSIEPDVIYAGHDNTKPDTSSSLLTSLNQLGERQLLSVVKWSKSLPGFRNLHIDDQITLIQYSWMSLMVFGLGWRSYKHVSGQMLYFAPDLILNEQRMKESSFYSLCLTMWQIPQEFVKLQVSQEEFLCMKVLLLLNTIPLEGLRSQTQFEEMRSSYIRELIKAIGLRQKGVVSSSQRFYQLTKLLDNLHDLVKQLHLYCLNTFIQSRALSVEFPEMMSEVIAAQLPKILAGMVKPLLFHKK

Rattus norvegicus [6] = assay: Androgenic activity in young intact rat assessed as increase of prostate weight at 30 mg/kg, po qd for 11 days; type: functional, organism-based; parameters: dose 30 mg/kg; details: Prostate gland
Rattus norvegicus [7] = assay: Androgenic activity in young intact rat assessed as increase of levator ani bulbocavernosus muscle weight at 0.1 mg/kg, po qd for 11 days; type: functional, organism-based; parameters: dose 0.1 mg/kg; details: Muscle tissue
Rattus norvegicus [8] = assay: Androgenic activity in castrated immature rat assessed as increase of levator ani bulbocavernosus muscle weight at 0.03 mg/kg, po qd for 11 days; type: functional, organism-based; parameters: dose 0.03 mg/kg; details: Muscle tissue
Rattus norvegicus [9] = assay: Androgenic activity in castrated immature rat assessed as increase of levator ani bulbocavernosus muscle weight at 0.3 mg/kg, po qd for 11 days; type: functional, organism-based; parameters: dose 0.3 mg/kg; details: Muscle tissue
Rattus norvegicus [10] = assay: Androgenic activity in young intact rat assessed as increase of levator ani bulbocavernosus muscle weight at 0.3 mg/kg, po qd for 11 days; type: functional, organism-based; parameters: dose 0.3 mg/kg; details: Muscle tissue
Rattus norvegicus [11] = assay: Androgenic activity in young intact rat assessed as increase of levator ani bulbocavernosus muscle weight at 0.5 mg/kg, sc qd for 11 days; type: functional, organism-based; parameters: dose 0.5 mg/kg; details: Muscle tissue
Rattus norvegicus [12] = assay: Androgenic activity in young intact rat assessed as increase of prostate weight at 0.5 mg/kg, sc qd for 11 days; type: functional, organism-based; parameters: dose 0.5 mg/kg; details: Prostate gland
Cynomolgus monkey [13] = assay: Androgenic activity in cynomolgus monkey assessed as increase of body weight at 0.1 mg/kg, po qd for 28 days; type: functional, Macaca fascicularis
Outline: (§1)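 Monkeys in groups of 3, grouped from day -21 and weighed at each time point. Oral dosing at 0.01, 0.1 or 1 mg/kg for 28 days, then 21 days off-dose. Each animal's weight change over the pre-dose weeks served as baseline; baseline-subtracted change from day -1 to day 29 was tested statistically.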

Cynomolgus monkey [14] = assay: Androgenic activity in cynomolgus monkey assessed as increase of body weight at 1 mg/kg, po qd for 28 days; type: functional, organism-based; parameters: dose 1 mg/kg; details: Macaca fascicularis; outline: as §1
Cynomolgus monkey [15] = assay: Androgenic activity in cynomolgus monkey assessed as effect on lean tissue weight at up to 1 mg/kg, po qd for 28 days measured after 24 hrs of last post dose; type: functional, organism-based; parameters: dose 1 mg/kg; details: Macaca fascicularis
Outline: (§2)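 Monkeys, 3 per group, dosed orally at 0.01, 0.1 or 1 mg/kg for 28 days. DEXA scans on day -2 and day 29 gave fat and lean tissue mass. Mean change per group, with SD.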

Cynomolgus monkey [16] = assay: Androgenic activity in cynomolgus monkey assessed as effect on fat mass at up to 1 mg/kg, po qd for 28 days measured after 24 hrs of last post dose; type: functional, organism-based; parameters: dose 1 mg/kg; details: Macaca fascicularis; outline: as §2

**Q.** With `Cc1c(N[C@@H](c2nnc(-c3ccccc3)o2)[C@H](C)O)ccc(C#N)c1Cl` as the compound, how does the bioavailability [1] read?
**A.** < 5%

**Q.** Which bioavailability [1] does the source give for `Cc1c(N[C@@H](c2nnc(-c3ccc(C#N)cc3)o2)[C@H](C)O)ccc(C#N)c1Cl` [RAD-140] here?
**A.** 27%

**Q.** And the half-life [2]?
**A.** > 2 h

**Q.** What about the half-life [3] of the same compound?
**A.** > 2 h

**Q.** And the half-life [4]?
**A.** > 2 h

**Q.** What about the bioavailability [5] of the same compound?
**A.** 65%

**Q.** What about the pKi (Androgen receptor) of the same compound?
**A.** 8.15

**Q.** What about the pIC50 (Progesterone receptor) of the same compound?
**A.** 6.12

**Q.** What about the Activity (Rattus norvegicus [6]) of the same compound?
**A.** inactive

**Q.** What about the Activity (Rattus norvegicus [7]) of the same compound?
**A.** Active

**Q.** What about the Activity (Rattus norvegicus [8]) of the same compound?
**A.** Active

**Q.** And the Activity (Rattus norvegicus [9])?
**A.** Active

**Q.** And the Activity (Rattus norvegicus [10])?
**A.** Active

**Q.** What about the Activity (Rattus norvegicus [11]) of the same compound?
**A.** Active

**Q.** What about the Activity (Rattus norvegicus [12]) of the same compound?
**A.** Active

**Q.** And the Activity (Cynomolgus monkey [13])?
**A.** 10%

**Q.** What about the Activity (Cynomolgus monkey [14]) of the same compound?
**A.** Active

**Q.** And the Activity (Cynomolgus monkey [15])?
**A.** inactive

**Q.** What about the Activity (Cynomolgus monkey [16]) of the same compound?
**A.** inactive
